Reference: ChEMBL document CHEMBL3784976 (J Med Chem, 2016)
In brackets after ≈: the same amount, converted by molar mass. Activity calls are given as the source filed them. The rule behind the calls is not given here.

Key:
[1] = biological target: Sodium-dependent dopamine transporter (Homo sapiens) (UniProt Q01959); experiment: Displacement of [3H]BTCP from human recombinant dopamine transporter expressed in CHO cells assessed as remaining radioligand binding at 10 uM after 120 mins by scintillation counting method relative to control; format: cell-based
[2] = biological target: D(2) dopamine receptor (Homo sapiens) (UniProt P14416); experiment: Displacement of [3H]methyl-spiperone from human recombinant dopamine D2S receptor expressed in HEK293 cells assessed as remaining radioligand binding at 10 uM after 60 mins by scintillation counting method relative to control; format: cell-based
Chain of D(2) dopamine receptor (Homo sapiens) (P14416 whole entry): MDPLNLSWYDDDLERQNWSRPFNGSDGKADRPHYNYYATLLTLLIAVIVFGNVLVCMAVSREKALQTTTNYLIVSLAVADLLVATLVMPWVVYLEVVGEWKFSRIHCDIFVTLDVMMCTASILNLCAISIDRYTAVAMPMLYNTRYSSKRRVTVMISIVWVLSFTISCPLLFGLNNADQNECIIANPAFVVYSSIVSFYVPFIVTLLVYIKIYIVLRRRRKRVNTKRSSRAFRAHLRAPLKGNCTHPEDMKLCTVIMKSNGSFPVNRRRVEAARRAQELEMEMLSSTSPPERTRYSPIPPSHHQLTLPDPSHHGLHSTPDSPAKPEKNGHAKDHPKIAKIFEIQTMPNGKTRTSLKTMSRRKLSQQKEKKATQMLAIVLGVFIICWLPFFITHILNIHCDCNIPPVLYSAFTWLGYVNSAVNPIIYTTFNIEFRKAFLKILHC

[3] = Ratio of unbound plasma concentration in Harlan Sprague-Dawley rat model of AITC-induced flinching at 1 mg/kg, po to IC50 for rat TRPA1 expressed in tetracycline-inducible T-REx expression system transfected CHO cells by 45Ca2+ uptake assay; format: ADME, organism-based; conditions: in vivo
In short: (§1)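 Rats dosed orally at 1, 3, 10 or 30 mg/kg in 2% HPMC/1% Tween-80 vehicle. After 1 h, unbound plasma concentration measured (n = 8 per dose), intraplantar AITC (0.1%) given and flinching scored over the first minute. Unbound concentration divided by in vitro rat TRPA1 45Ca2+ IC50.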

Jurkat = experiment: Displacement of [3H]DTG from sigma receptor in human Jurkat cells assessed as remaining radioligand binding at 10 uM after 120 mins by scintillation counting method relative to control; format: cell-based
[4] = biological target: Kappa-type opioid receptor (Rattus norvegicus) (UniProt P34975); experiment: Displacement of [3H]U-69593 from rat recombinant kappa opioid receptor expressed in CHO cells assessed as remaining radioligand binding at 10 uM after 60 mins by scintillation counting method relative to control; format: cell-based
Chain of Kappa-type opioid receptor (Rattus norvegicus) (P34975 whole entry): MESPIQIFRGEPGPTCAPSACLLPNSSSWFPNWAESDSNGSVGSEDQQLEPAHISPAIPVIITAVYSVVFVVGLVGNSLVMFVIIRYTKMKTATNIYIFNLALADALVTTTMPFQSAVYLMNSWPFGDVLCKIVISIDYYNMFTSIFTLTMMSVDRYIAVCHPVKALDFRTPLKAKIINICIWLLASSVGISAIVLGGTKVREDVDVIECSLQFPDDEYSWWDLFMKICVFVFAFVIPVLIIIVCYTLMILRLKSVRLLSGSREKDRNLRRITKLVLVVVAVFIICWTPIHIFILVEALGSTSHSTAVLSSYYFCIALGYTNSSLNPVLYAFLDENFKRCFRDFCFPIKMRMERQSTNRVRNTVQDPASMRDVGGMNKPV

[5] = biological target: Adenosine receptor A3 (Homo sapiens) (UniProt P0DMS8); experiment: Displacement of [125I]AB-MECA from human recombinant adenosine A3 receptor expressed in HEK293 cells assessed as remaining radioligand binding at 10 uM after 120 mins by scintillation counting method relative to control; format: cell-based
Rattus norvegicus [6] = experiment: In vivo inhibition of TRPA1 in Harlan Sprague-Dawley rat model of AITC-induced flinching assessed as unbound plasma concentration based IC50; format: functional, organism-based
In short: (§2)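 Rats were given vehicle (2% HPMC/1% Tween-80) or compound orally at 1, 3, 10 or 30 mg/kg. After 1 h, 0.1% AITC was injected into one left ventral hind paw, and nocifensive flinching was recorded over the first minute. Unbound plasma concentration was measured at 1 h, n = 8 per dose. In vivo IC50/IC90 came from the exposure–response relationship across individual animals.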

[7] = biological target: T1, Transient receptor potential cation channel subfamily A member 1 (Rattus norvegicus, UniProt Q6RI86); experiment: Antagonist activity at rat TRPA1 expressed in tetracycline-inducible T-REx expression system transfected CHO cells assessed as inhibition of AITC-induced 45Ca2+ uptake preincubated for 1 min followed by AITC addition measured after 12 mins; format: cell-based
T1 sequence (Q6RI86 whole entry): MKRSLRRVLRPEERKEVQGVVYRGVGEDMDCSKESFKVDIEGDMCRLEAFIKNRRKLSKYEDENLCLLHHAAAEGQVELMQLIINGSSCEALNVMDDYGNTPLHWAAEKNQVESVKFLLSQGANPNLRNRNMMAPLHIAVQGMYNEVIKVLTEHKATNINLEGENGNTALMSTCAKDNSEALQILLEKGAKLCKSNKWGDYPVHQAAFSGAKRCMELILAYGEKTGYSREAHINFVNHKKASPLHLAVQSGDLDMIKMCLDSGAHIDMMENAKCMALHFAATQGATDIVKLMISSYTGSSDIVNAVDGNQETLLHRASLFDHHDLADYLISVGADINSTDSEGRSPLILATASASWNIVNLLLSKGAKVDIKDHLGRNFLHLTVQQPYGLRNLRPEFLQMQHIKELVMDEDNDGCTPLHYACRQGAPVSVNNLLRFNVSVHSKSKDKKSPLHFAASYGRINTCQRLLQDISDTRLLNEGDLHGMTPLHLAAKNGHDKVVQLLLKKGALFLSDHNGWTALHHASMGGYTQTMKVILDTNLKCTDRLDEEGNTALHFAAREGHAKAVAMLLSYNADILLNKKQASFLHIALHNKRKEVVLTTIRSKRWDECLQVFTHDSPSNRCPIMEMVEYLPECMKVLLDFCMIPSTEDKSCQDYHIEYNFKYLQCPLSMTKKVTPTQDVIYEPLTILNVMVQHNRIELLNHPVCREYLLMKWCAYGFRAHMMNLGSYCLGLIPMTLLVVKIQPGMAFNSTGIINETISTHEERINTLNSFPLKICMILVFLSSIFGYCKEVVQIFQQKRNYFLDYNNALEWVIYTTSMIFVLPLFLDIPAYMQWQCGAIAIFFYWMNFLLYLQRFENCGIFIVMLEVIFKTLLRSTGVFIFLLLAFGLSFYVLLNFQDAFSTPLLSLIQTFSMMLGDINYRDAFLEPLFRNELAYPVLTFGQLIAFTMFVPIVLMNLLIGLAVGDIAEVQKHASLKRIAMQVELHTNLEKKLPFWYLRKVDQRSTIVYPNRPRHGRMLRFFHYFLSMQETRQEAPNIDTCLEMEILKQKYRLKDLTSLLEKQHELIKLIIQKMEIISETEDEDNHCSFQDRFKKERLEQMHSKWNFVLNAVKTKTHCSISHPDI

[8] = Apparent permeability from apical to basolateral side in MDCK cells expressing control vector after 120 mins by LC-MS/MS analysis; format: ADME, cell-based, Canis lupus familiaris; conditions: dog
Cavia porcellus = species: Cavia porcellus; experiment: Displacement of [3H]NBTI from adenosine transporter in guinea pig cerebral cortex assessed as remaining radioligand binding at 10 uM after 30 mins by scintillation counting method relative to control; format: tissue-based
[9] = biological target: 5-hydroxytryptamine receptor 4 (Homo sapiens) (UniProt Q13639); experiment: Displacement of [3H]GR-113808 from human recombinant 5HT4E receptor expressed in CHO cells assessed as remaining radioligand binding at 10 uM after 60 mins by scintillation counting method relative to control; format: cell-based
Chain of 5-hydroxytryptamine receptor 4 (Homo sapiens) (Q13639 whole entry): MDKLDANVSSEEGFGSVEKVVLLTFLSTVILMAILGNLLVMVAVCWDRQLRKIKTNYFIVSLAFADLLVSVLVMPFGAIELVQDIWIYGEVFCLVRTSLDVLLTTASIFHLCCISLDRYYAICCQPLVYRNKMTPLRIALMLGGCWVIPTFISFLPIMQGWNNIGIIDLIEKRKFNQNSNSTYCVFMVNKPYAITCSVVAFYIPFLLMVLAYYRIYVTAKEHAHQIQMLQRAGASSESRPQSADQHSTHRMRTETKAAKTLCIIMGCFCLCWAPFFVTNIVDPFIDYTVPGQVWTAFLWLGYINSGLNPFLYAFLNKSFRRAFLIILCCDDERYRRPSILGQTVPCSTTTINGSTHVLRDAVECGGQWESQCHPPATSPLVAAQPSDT

[10] = biological target: Alpha-2A adrenergic receptor (Homo sapiens) (UniProt P08913); experiment: Displacement of [3H]RX-821002 from human recombinant adrenergic alpha2A expressed in CHO cells assessed as remaining radioligand binding at 10 uM after 60 mins by scintillation counting method relative to control; format: cell-based
Chain of Alpha-2A adrenergic receptor (Homo sapiens) (P08913 whole entry): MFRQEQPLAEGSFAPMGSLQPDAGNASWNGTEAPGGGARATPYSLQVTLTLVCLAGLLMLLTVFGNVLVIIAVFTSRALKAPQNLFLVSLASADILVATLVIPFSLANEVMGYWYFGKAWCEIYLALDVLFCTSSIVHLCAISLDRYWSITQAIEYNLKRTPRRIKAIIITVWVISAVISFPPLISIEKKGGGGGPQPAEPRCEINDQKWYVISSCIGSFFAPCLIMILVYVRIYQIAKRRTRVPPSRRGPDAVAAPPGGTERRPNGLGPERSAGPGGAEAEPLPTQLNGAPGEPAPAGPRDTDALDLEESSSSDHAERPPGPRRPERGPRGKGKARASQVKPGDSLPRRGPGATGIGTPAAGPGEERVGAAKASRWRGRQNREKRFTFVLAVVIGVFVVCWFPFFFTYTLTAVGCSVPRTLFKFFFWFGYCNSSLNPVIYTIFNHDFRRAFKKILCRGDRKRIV

[11] = biological target: Beta-2 adrenergic receptor (Homo sapiens) (UniProt P07550); experiment: Displacement of (-)-[3H]CGP-12177 from human recombinant adrenergic beta2 receptor expressed in CHO cells assessed as remaining radioligand binding at 10 uM after 120 mins by scintillation counting method relative to control; format: cell-based
Plasma [12] = experiment: Unbound plasma concentration in Harlan Sprague-Dawley rat model of AITC-induced flinching at 3 mg/kg, po at 1 hr; format: ADME, organism-based; conditions: in vivo; in short: as §2
[13] = Fraction unbound in rat plasma; format: ADME, cell-free
[14] = Solubility of compound in simulated intestinal fluid; format: ADME
[15] = biological target: Transient receptor potential cation channel subfamily M member 8 (Rattus norvegicus) (UniProt Q8R455); experiment: Antagonist activity at rat TRPM8 assessed as inhibition of icilin-induced Ca2+ influx up to 10 uM preincubated for 2.5 mins followed by icilin addition measured for 1 min by luminescence assay
Chain of Transient receptor potential cation channel subfamily M member 8 (Rattus norvegicus) (Q8R455 whole entry, looked up): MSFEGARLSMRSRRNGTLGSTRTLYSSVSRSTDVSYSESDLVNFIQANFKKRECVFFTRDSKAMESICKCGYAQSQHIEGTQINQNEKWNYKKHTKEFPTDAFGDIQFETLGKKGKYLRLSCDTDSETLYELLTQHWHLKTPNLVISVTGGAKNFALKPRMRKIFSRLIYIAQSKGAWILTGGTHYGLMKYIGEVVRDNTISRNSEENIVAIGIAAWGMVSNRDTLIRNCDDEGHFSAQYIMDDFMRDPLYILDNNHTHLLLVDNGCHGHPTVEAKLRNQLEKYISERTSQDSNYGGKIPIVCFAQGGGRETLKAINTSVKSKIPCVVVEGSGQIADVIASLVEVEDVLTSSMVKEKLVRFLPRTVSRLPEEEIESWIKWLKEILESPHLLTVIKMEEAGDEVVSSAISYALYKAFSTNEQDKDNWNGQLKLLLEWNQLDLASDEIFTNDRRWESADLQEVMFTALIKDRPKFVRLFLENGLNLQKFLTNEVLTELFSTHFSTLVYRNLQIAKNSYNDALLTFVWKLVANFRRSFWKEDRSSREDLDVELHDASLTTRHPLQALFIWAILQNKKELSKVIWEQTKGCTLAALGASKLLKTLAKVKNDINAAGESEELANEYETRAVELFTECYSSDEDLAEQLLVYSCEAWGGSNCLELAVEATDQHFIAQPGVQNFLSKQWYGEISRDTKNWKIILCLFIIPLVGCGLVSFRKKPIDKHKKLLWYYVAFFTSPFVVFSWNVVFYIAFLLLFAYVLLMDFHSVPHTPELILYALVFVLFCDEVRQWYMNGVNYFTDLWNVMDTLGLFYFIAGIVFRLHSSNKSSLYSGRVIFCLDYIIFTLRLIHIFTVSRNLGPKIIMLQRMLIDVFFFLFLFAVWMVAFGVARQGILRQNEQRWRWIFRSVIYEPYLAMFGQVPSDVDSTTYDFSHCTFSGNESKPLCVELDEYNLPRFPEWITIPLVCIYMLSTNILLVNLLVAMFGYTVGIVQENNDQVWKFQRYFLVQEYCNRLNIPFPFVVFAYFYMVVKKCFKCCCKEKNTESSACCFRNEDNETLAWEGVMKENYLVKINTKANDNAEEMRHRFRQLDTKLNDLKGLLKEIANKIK

[16] = biological target: C-X-C chemokine receptor type 2 (Homo sapiens) (UniProt P25025); experiment: Displacement of [125I]IL-8 from human recombinant CXCR2 expressed in HEK293 cells assessed as remaining radioligand binding at 10 uM after 60 mins by scintillation counting method relative to control; format: cell-based
Chain of C-X-C chemokine receptor type 2 (Homo sapiens) (P25025 whole entry): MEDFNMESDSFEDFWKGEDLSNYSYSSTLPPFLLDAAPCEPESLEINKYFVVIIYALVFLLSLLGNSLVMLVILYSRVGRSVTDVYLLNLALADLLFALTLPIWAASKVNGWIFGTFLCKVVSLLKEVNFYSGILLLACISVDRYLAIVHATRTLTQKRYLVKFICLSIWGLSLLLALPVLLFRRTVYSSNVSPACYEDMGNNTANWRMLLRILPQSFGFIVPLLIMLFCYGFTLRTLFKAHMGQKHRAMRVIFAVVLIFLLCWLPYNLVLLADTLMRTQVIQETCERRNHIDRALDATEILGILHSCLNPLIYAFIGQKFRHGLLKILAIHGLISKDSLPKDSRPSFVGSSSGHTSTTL

[17] = Solubility of compound in pH 7.4 phosphate buffered saline; format: physicochemical
[18] = Ratio of unbound plasma concentration in Harlan Sprague-Dawley rat model of AITC-induced flinching at 30 mg/kg, po to IC50 for rat TRPA1 expressed in tetracycline-inducible T-REx expression system transfected CHO cells by 45Ca2+ uptake assay; format: ADME, organism-based; conditions: in vivo; in short: as §1
[19] = biological target: Cannabinoid receptor 1 (Homo sapiens) (UniProt P21554); experiment: Displacement of [3H]CP-55940 from human recombinant CB1 receptor expressed in CHO cells assessed as remaining radioligand binding at 10 uM after 120 mins by scintillation counting method relative to control; format: cell-based
[20] = biological target: T1, Transient receptor potential cation channel subfamily A member 1; experiment: Agonist activity at rat TRPA1 expressed in tetracycline-inducible T-REx expression system transfected CHO cells by 45Ca2+ uptake assay; format: cell-based
Cytochrome P450 3A4 = Cytochrome P450 3A4 (Homo sapiens, UniProt P08684); experiment: Inhibition of CYP3A4 in human liver microsomes using midazolam as substrate by LC-MS/MS analysis in presence of NADPH; format: ADME
Rattus norvegicus [21] = experiment: In vivo inhibition of TRPA1 in Harlan Sprague-Dawley rat model of AITC-induced flinching assessed as unbound plasma concentration based IC90; format: functional; in short: as §2
[22] = biological target: Histamine H1 receptor (Homo sapiens) (UniProt P35367); experiment: Displacement of [3H]pyrilamine from human recombinant histamine H1 receptor expressed in HEK293 cells assessed as remaining radioligand binding at 10 uM after 60 mins by scintillation counting method relative to control; format: cell-based
Chain of Histamine H1 receptor (Homo sapiens) (P35367 whole entry): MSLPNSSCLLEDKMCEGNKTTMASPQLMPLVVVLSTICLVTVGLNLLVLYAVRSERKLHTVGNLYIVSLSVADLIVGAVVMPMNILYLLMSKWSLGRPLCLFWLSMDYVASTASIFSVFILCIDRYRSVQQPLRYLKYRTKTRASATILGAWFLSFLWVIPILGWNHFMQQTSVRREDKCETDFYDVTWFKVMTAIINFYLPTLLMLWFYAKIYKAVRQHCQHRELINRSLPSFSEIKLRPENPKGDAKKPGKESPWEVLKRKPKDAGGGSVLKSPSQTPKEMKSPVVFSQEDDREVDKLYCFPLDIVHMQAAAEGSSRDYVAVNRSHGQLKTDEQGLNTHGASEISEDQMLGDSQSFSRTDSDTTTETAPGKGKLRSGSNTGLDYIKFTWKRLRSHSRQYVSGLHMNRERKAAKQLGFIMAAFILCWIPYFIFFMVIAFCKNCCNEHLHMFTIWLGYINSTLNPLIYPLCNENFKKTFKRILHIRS

[23] = biological target: Muscarinic acetylcholine receptor M1 (Homo sapiens) (UniProt P11229); experiment: Displacement of [3H]pirenzepine from human recombinant muscarinic M1 receptor expressed in CHO cells assessed as remaining radioligand binding at 10 uM after 60 mins by scintillation counting method relative to control; format: cell-based
[24] = biological target: Substance-K receptor (Homo sapiens) (UniProt P21452); experiment: Displacement of [125I]NKA from human recombinant NK2 receptor expressed in CHO cells assessed as remaining radioligand binding at 10 uM after 60 mins by scintillation counting method relative to control; format: cell-based
Plasma [25] = experiment: Unbound plasma concentration in Harlan Sprague-Dawley rat model of AITC-induced flinching at 30 mg/kg, po at 1 hr; format: ADME, organism-based; conditions: in vivo; in short: as §2

Compound `Cn1cnc2ncn(Cc3nc(CCc4ccc(Cl)cc4)no3)c(=O)c21` has an Activity [1] greater than 77%, an Activity [2] greater than 77% and a Ratio [3] of 0.72. It also gave an Activity (Jurkat) greater than 77%, an Activity [4] greater than 77% and an Activity [5] greater than 77%. For the same compound, the IC50 (Rattus norvegicus [6]) was 0.35 µM, the IC50 [7] was 0.071 µM and the Papp A→B at 2 h [8] was 44.5 ×10⁻⁶ cm/s. For the same compound, the Activity (Cavia porcellus) was greater than 77%, the Activity [9] was greater than 77% and the Activity [10] was greater than 77%. For the same compound, the Activity [11] was greater than 77%, the “Cp(f)” value (Plasma [12]) was 190 nM and the fraction unbound [13] was 0.289. For the same compound, the solubility [14] was 248 µM (≈ 92 µg/mL), the inhibition [15] was “inactive” and the Activity [16] was greater than 77%. The solubility [17] was 226 µM (≈ 83.8 µg/mL), the Ratio [18] was 30.3 and the Activity [19] was greater than 77%. The EC50 [20] was greater than 40 µM, the IC50 (Cytochrome P450 3A4) was greater than 27 µM and the IC90 (Rattus norvegicus [21]) was 1.7 µM. It also gave an Activity [22] greater than 77%, an Activity [23] greater than 77% and an Activity [24] greater than 77%. For the same compound, the “Cp(f)” value (Plasma [25]) was 2200 nM.
